In paper PMC3377097 (EMBO Molecular Medicine, 2011):
One block for each molecule: values may come before it.

Tests used:
C57BL/6J mice = experiment: Thioglycollate-induced peritonitis; format: in vivo; conditions: oral gavage; for level of ICAM1 and CCR2: cells of the peritoneal lavage
human isoQC = human isoQC (Homo sapiens, UniProt Q9NXS2); experiment: isoQC inhibition, Ki-values at pH 8; format: biochemical
murine QC = murine QC (Mus musculus, UniProt Q9CYK2); experiment: QC inhibition, Ki-values at pH 8; format: biochemical
murine QC, sequence (Q9CYK2 36-362): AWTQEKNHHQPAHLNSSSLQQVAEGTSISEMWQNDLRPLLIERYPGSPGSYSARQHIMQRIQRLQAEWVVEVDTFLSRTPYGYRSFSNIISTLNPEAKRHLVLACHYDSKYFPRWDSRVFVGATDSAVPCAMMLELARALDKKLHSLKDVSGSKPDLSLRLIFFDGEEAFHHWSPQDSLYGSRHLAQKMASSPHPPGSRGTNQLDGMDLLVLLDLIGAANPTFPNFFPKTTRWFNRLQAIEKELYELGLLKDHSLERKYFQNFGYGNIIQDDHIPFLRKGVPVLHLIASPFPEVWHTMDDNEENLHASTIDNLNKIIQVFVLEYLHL

[1] = system: models of Alzheimer's disease; conditions: high doses for up to 6 months ref Schilling et al, 2008; cited from earlier work
ApoE3*Leiden mice = experiment: Cuff-induced accelerated atherosclerosis; format: in vivo
murine isoQC = murine isoQC (Mus musculus, UniProt Q8BH73); experiment: isoQC inhibition, Ki-values at pH 8; format: biochemical
murine isoQC, sequence (Q8BH73 whole entry): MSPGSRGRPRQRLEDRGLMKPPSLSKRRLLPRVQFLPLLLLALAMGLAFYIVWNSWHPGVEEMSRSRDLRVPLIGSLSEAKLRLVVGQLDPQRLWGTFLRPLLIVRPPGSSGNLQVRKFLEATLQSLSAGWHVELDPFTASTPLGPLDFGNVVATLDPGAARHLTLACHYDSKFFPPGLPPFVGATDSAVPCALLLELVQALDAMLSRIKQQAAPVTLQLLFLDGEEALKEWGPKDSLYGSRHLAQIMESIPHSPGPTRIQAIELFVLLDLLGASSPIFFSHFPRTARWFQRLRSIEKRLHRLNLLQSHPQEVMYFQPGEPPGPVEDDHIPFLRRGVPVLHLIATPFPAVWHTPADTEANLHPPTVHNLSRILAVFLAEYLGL

[2] = system: human primary macrophages; experiment: pE1-CCL2 secreted from LPS-stimulated primary macrophages; format: cell-based
Outline: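 Human PBMCs were separated on an LSM 1077 density gradient and grown overnight at 37°C and 5% CO2. Adherent monocytes/macrophages were detached with accutase, plated at 1 × 10^5 cells/well and stimulated with 1 µg/ml LPS (E. coli O55:B5) for 24 h. Medium pE1-CCL2 was measured by sandwich ELISA: capture with 25 ng/well goat anti-hMCP-1 (overnight, 4°C), samples 2 h at room temperature, TMB read at 450 nm minus 550 nm.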

[3] = system: LPS-stimulated primary glia cells; experiment: CCL2 gene expression; format: cell-based, murine; conditions: doses of 0.625 and 2.5 µM
Outline: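 Primary glia came from newborn C57BL/6J pups at postnatal day 1. Brains were triturated, strained at 100 and 40 µm, and 6 × 10^5 cells were seeded on poly-L-lysine in DMEM/F12 with 5% FBS and 0.05% gentamicin at 37°C and 5% CO2. Medium was renewed at day 7, and cells (about 85% astrocytes, 15% microglia) were used 12 days after seeding. After LPS stimulation, RNA went to random-primed cDNA and SYBR Green qPCR (comparative quantitation), n = 3–4, ANOVA/Tukey.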

[4] = system: LPS-stimulated THP-1 cells; experiment: CCL2 expression in LPS-stimulated THP-1 cells; format: cell-based, human; conditions: increasing concentrations
[5] = system: LPS-stimulated primary murine glia cells; experiment: total-CCL2 and pE1-CCL2 ELISA of LPS-stimulated primary glia cells; format: cell-based; conditions: varying doses
[6] = system: murine primary macrophages; experiment: pE1-CCL2 secreted from LPS-stimulated primary macrophages; format: cell-based
Outline: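 Blood was drawn by cardiac puncture into heparin from isoflurane-anaesthetised (2%) mice. PBMCs were separated on an LSM 1077 gradient, grown overnight, and adherent cells were detached with accutase and plated at 1 × 10^5 cells/well. Cells were stimulated with 1 µg/ml LPS (E. coli O55:B5) for 24 h. Medium pE1-CCL2 was measured by ELISA with 50 ng/well rabbit anti-mJE capture (coated 4–7 days, 4°C), read at 450 nm minus 550 nm.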

THP-1 cells = experiment: TransWell chemotaxis assay; format: cell-based, human; conditions: THP-1 monocytes, 2 h migration
Outline: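 THP-1 cells were grown in RPMI with 10% FBS and 50 µg/ml gentamicin at 37°C and 5% CO2, with mycoplasma checks. Cells at 1 × 10^6 per 100 µl RPMI1640 went into the upper chamber of 5 µm-pore TransWells, with chemoattractant below and serum-free RPMI as negative control. After 2 h at 37°C, 70 mM EDTA released bound cells (15 min, 37°C). Migrated cells were counted by cell counter or by FACS against 5000 Trucount beads.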

human recombinant DP4 = human recombinant DP4 (Homo sapiens, UniProt P27487); experiment: Degradation of MCPs by DP4; format: biochemical; conditions: for N-terminal truncation by recombinant human DP4: 10 µg/ml in 25 mM Tris/HCl pH 7.6; for truncation by DP4: mature state bearing a pE-residue
human recombinant DP4, sequence (P27487 whole entry, the tested form may be a part): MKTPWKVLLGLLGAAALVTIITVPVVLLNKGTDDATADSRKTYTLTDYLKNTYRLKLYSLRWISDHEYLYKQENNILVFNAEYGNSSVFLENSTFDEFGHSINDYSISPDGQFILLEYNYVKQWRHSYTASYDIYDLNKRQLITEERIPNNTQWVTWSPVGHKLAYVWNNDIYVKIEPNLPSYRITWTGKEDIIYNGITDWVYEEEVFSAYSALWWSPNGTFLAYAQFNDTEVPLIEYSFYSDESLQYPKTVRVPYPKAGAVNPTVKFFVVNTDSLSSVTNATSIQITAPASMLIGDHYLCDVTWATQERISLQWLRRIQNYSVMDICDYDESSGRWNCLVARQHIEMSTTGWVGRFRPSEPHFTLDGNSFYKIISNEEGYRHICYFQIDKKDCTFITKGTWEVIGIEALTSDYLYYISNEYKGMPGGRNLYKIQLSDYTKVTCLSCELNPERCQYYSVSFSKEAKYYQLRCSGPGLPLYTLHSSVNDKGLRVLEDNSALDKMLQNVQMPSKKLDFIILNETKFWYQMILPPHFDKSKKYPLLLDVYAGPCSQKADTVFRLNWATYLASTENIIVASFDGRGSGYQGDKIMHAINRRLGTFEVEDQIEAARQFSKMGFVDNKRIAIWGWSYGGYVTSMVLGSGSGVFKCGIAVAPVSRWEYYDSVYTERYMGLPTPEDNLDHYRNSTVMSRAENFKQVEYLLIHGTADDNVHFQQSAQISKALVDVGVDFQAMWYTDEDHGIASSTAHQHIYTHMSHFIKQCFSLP
Outline: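 Recombinant CCL2, CCL7, CCL8 and CCL13 (Gln- and pGlu-forms) were either pre-incubated with recombinant human QC (0.6 µg/ml) for 2 h at 30°C and then incubated with recombinant human DP4, or incubated with DP4 alone. Truncation products were read by linear-mode MALDI-TOF-MS in positive ion mode over 2000–20,000 amu, summing at least 6 × 100 laser pulses.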

[7] = Degradation of CCL2 in human plasma; format: in vitro ADME; conditions: incubation with human plasma
Outline: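 CCL2(Q1-76) was incubated with human plasma, either directly or after pre-incubation with recombinant human QC. N-terminal cleavage products were read by linear-mode MALDI-TOF-MS in positive ion mode over 2000–20,000 amu, calibrated with insulin and myoglobin. Each spectrum sums at least 6 × 100 laser pulses.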

CCR2 = CCR2 (Homo sapiens, UniProt P41597); experiment: CCR2 receptor internalization assay; format: cell-based; conditions: human THP-1 monocytes, 45 min at 37°C, FACS
CCR2, sequence (P41597 whole entry): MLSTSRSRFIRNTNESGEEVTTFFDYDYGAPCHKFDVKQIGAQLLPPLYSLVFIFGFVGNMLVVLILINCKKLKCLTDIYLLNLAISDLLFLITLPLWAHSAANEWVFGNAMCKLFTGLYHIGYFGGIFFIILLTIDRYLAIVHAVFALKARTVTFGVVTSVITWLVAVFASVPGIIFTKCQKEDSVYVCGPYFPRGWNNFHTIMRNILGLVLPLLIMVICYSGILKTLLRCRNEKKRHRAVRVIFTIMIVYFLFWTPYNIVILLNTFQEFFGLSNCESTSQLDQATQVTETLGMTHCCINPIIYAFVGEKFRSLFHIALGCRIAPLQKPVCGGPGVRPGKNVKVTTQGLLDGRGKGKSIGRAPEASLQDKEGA
Outline: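 THP-1 cells were maintained in RPMI with 10% FBS and 50 µg/ml gentamicin at 37°C, 5% CO2, and checked for mycoplasma. 6 × 10^5 cells were exposed in serum-free RPMI 1640 to N-terminal CCL2 variant ligands, then harvested into cold PBS. They were Fc-blocked for 10 min at 4°C and stained 30 min at 4°C with PE anti-CCR2 or IgG2B isotype control. After a PBS wash, they were analysed by flow cytometry.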

[8] = 2 days after surgery, drinking water 2.4 mg/ml

human isoQC, sequence (Q9NXS2 whole entry): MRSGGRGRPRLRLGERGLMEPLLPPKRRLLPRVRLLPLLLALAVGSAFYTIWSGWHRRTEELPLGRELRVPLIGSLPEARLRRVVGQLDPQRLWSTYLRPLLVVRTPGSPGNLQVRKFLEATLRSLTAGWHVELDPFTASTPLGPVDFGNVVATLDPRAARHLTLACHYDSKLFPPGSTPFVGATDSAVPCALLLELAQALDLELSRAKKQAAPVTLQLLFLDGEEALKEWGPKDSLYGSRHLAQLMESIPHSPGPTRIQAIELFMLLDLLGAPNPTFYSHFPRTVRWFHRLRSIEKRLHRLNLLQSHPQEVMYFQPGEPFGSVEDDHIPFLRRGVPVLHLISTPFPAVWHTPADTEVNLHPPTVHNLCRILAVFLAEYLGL

Molecule: COc1ccc(NC(=S)NCCCn2ccnc2)cc1OC [PQ50, 1-(3-(1H-Imidazol-1-yl)propyl)-3-(3,4-dimethoxyphenyl)thiourea]
gene expression of CCL2, CCL7, IL-6 and TNF-alpha in cells of the peritoneal lavage (C57BL/6J mice): without changing
number of monocytes after stimulation with thioglycollate (C57BL/6J mice): reduced the number of monocytes
level of ICAM1 and CCR2 (C57BL/6J mice): unchanged
Ki (human isoQC): 236 nM
Ki (murine QC): 170 nM
toxicity [1]: without overt signs of toxicity
area of the media (ApoE3*Leiden mice; 2 weeks after surgery): reduced
total area within the outer diameter of the vessel segment, area of the interna, number of foam cells (ApoE3*Leiden mice; 2 weeks after surgery): did not affect
CCL2-immunopositive area (ApoE3*Leiden mice; 2 weeks after surgery, treated vs untreated): did not differ
reduction of monocytes at the cuffed vessel segments (ApoE3*Leiden mice; [8]): 67%
reduction of total adhering cells at the cuffed vessel segments (ApoE3*Leiden mice; [8]): 45%
Ki (murine isoQC): 246 nM

Molecule: CCCOc1ccc(C2C(=O)NC(=O)N2c2ccc3[nH]cnc3c2)cc1 (centres unmarked) [PQ529, 1-(1H-benzo[d]imidazol-5-yl) -5-(4-propoxyphenyl) imidazolidine-2,4-dione]
gene expression of CCL2, CCL7, IL-6 and TNF-alpha in cells of the peritoneal lavage (C57BL/6J mice): without changing
number of monocytes after stimulation with thioglycollate (C57BL/6J mice): reduced the number of monocytes
level of ICAM1 and CCR2 (C57BL/6J mice): unchanged
pE^1-CCL2 secreted [2]: reduced
CCL2 mRNA [3]: slight but significant increase
CCL2 expression [4]: did not show an effect
concentration of pE^1-CCL2 [5]: decreased the concentration of pE^1-CCL2 dose-dependently
pE^1-CCL2 secreted [6]: reduced

Molecule: CCL2(D^3-76): DP4-cleavage product of CCL2
monocyte attraction (chemotaxis) (THP-1 cells): shift to higher concentrations needed to elicit chemotaxis

N-terminal truncation by recombinant human DP4 (human recombinant DP4): susceptible to cleavage
Molecule: CCL2(Q^1-76): recombinant human CCL2 possessing an N-terminal glutaminyl residue (immature form)

CCR2 internalization (CCR2): most potent
N-terminal truncation by recombinant human DP4 (human recombinant DP4): prevented N-terminal truncation
Molecule: CCL2(pE^1-76): mature human CCL2 with N-terminal pyroglutamate residue
monocyte attraction (chemotaxis) (THP-1 cells): highest efficacy
N-terminal degradation in human plasma [7]: completely resistant to cleavage

truncation by DP4 (human recombinant DP4): protected against truncation
Molecule: CCL7: recombinant human CCL7, MCP family member

truncation by DP4 (human recombinant DP4): protected against truncation
Molecule: CCL13: recombinant human CCL13, MCP family member

truncation by DP4 (human recombinant DP4): protected against truncation
B1: CCL8: recombinant human CCL8 (MCP-2) (protein, UniProt P80075 24-99, looked up)
C-C motif chemokine 8: QPDSVSIPITCCFNVINRKIPIQRLESYTRITNIQCPKEAVIFKTKRGKEVCADPKERWVRDSMKHLDQIFQNLKP
